Measurements published in ChEMBL document CHEMBL3853316 (J Med Chem, 2016).

Assays:
[1] = Half life in rat liver microsomes; assay type: ADME
[2] = Volume of distribution at steady state in dog at 0.2 mg/kg, iv and 1 mg/kg, po; assay type: ADME, organism-based, Canis lupus familiaris; conditions: in vivo, read-out: Vdss
Method in brief: (§1)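 Dogs (n = 3) were dosed at 0.2 mg/kg iv and 1.0 mg/kg po for pharmacokinetic parameters.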

[3] = Half life in dog liver microsomes; assay type: ADME, Canis lupus familiaris
[4] = Clearance in dog at 0.2 mg/kg, iv and 1 mg/kg, po; assay type: ADME, organism-based, Canis lupus familiaris; conditions: in vivo; method in brief: as §1
[5] = Half life in human liver microsomes; assay type: ADME
[6] = Dissociation constant, pKa of the compound in methanol/water by spectrophotometric titration method; assay type: physicochemical
[7] = Half life in dog at 0.2 mg/kg, iv and 1 mg/kg, po; assay type: ADME, organism-based, Canis lupus familiaris; conditions: in vivo; method in brief: as §1
[8] = Oral bioavailability in dog at 1 mg/kg; assay type: ADME, organism-based, Canis lupus familiaris; conditions: in vivo; method in brief: as §1

Row | half-life [1] [min] | Vd [2] [L/kg] | half-life [3] [min] | clearance [4] [mL/min/kg] | half-life [5] [min] | pKa [6] | half-life [7] [min] | bioavailability [8] [%] | Structure (SMILES)
1 | 1.9 | 5 | 26 | 8 | 45 | 7.1 | 480 | 40 | Cc1cc2ccc1[C@@H](C)COC(=O)Nc1ccc(S(=O)(=O)C3CC3)c(c1)CN(C)C(=O)[C@@H]2Nc1ccc2c(N)ncc(F)c2c1
2 | 37 | – | 140 | – | 130 | – | – | 22 | Cc1cc2ccc1[C@@H](C)COC(=O)Nc1ccc(OC(F)(F)F)c(c1)CN(C)C(=O)[C@@H]2Nc1ccc2c(N)nccc2c1
3 | 3.3 | 8 | 39 | 13 | 120 | 8 | 480 | 24 | Cc1cc2ccc1[C@@H](C)COC(=O)Nc1ccc(S(=O)(=O)C3CC3)c(c1)CN(C)C(=O)[C@@H]2Nc1cc(F)c2c(N)nccc2c1
4 | 10 | 4 | 7 | 11 | 95 | – | 360 | < 1 | Cc1cc2ccc1[C@@H](C)COC(=O)Nc1ccc(S(=O)(=O)C3CC3)c(c1)CN(C)C(=O)[C@@H]2Nc1cc2ccnc(N)c2cc1F
5 | 12 | – | 110 | – | > 120 | 8.7 | – | 1 | Cc1cc2ccc1[C@@H](C)COC(=O)Nc1ccc(S(=O)(=O)C3CC3)c(c1)CN(C)C(=O)[C@@H]2Nc1ccc2c(N)nccc2c1
